Data on 2 molecules can be found in ChEMBL document CHEMBL1154126, “Sulforaphane induces cell-cycle arrest and apoptosis in cultured human lung adenocarcinoma LTEP-A2 cells and retards growth of LTEP-A2 xenografts in vivo” (J Nat Prod, 2008).

Test [1] in a line: Antiproliferative activity against human LTEP-A2 cells assessed as viable cells at 12.5 uM after 24 hrs by trypan blue exclusion assay. In kind it is functional. The following applies: LTEP-A2, 24 h, read-out: Activity. In short, it runs like this:
(§1)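 Suspension-grown LTEP-A2 cells in RPMI 1640 with 20% heat-inactivated bovine serum, penicillin and streptomycin. Exponentially growing cells were added at 400 000 cells/mL to medium with 6.25–50 µM compound. Trypan blue-excluding cells were counted at 3, 24, 48 and 72 h relative to controls. IC50 was interpolated from 24 h dose-response curves. Three independent experiments, mean ± SD.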

A further test deals with OVCAR-3. Kind of test: Antiproliferative activity against human OVCAR-3 cells. Format: functional, cell-based.
Test [2] is described as follows: Antiproliferative activity against human LTEP-A2 cells assessed as viable cells at 25 uM after 24 hrs by trypan blue exclusion assay. The settings on record: LTEP-A2, 24 h, read-out: Activity. Format: functional. In short, it runs like this: as §1
In the next test the test system is LTEP-A2. Kind of test: Antiproliferative activity against human LTEP-A2 cells by trypan blue exclusion assay. In kind it is functional, cell-based. In short, it runs like this: as §1
The nature of test [3]: Antiproliferative activity against human LTEP-A2 cells after 24 hrs by trypan blue exclusion assay. The settings on record: LTEP-A2, 24 h. In kind it is functional, cell-based. The method, boiled down:
as §1

A short description of test [4]: Antiproliferative activity against human LS 174T cells. Format: functional, cell-based. The following applies: LS174T.
A further test has as its system Jurkat. The test can be described thus: Antiproliferative activity against human lymphoblastoid cells using annexin-V FITC and PI staining by flow cytometry. Background: A flow cytometer gives signals particle by particle.
A further test concerns DU-145. The test can be described thus: Antiproliferative activity against human DU145 cells assessed as viable cells after 24 hrs. The settings on record: DU-145, 24 h.

A word on the IC50: it is the concentration needed to halve the response being measured. Turning to `S=C=NCCc1ccccc1` [PHENETHYLISOTHIOCYANATE], the viability at 12.5 µM in test [1] was determined as 12%. For the same molecule, the values for the IC50 (in the test on OVCAR-3; in test [3]; in test [4]) were 23.2 µM, 20 µM and 7 µM, respectively. Moreover, the viability at 25 µM in test [2] is 81%. In addition, the Activity entry in the test on LTEP-A2 was “Dose-dependent effect”.
In the case of `C[S+]([O-])CCCCN=C=S` (stereo not given) [SULFORAPHANE], the IC50 with Jurkat was determined as 3.8 µM; in test [3] it was 6.25 µM; in the test with DU-145, 10 µM; in test [4], 95 µM.
